Measurements as given in ChEMBL document CHEMBL1154785, “Identification of critical ligand binding determinants in Mycobacterium tuberculosis adenosine-5'-phosphosulfate reductase” (J Med Chem, 2009).

Key:
[1] = Binding affinity to Mycobacterium tuberculosis adenosine-5'-phosphosulfate reductase assessed as S-sulfocysteine formation at pH 5.5 by single turnover method in absence of thioredoxin
[2] = Binding affinity to Mycobacterium tuberculosis adenosine-5'-phosphosulfate reductase assessed as S-sulfocysteine formation at pH 7.5 by single turnover method
[3] = Binding affinity to Mycobacterium tuberculosis adenosine-5'-phosphosulfate reductase assessed as S-sulfocysteine formation at pH 9 by single turnover method
[4] = Dissociation constant, pKa at pH 6 to 9.5; type: physicochemical
[5] = Displacement of [35S]APS from Mycobacterium tuberculosis adenosine-5'-phosphosulfate reductase by liquid scintillation counting
Outline: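 Purified enzyme; reduction of ³⁵S-APS to sulfite at 30 °C in 100 mM bis-tris propane pH 7.5, 5 mM DTT and 10 μM thioredoxin. Quenched with 2% charcoal containing 20 mM Na₂SO₃, then ³⁵S-sulfite in the supernatant counted by scintillation. k_obs taken at varied inhibitor levels with [³⁵S-APS] ≪ K1/2, fit to competitive inhibition (Ki taken as Kd). At least two independent experiments.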

[6] = Binding affinity to Mycobacterium tuberculosis adenosine-5'-phosphosulfate reductase assessed as S-sulfocysteine formation at pH 7.5 by single turnover method in absence of MgCl2
[7] = Binding affinity to Mycobacterium tuberculosis adenosine-5'-phosphosulfate reductase assessed as S-sulfocysteine formation at pH 7.5 by single turnover method in presence of 0.5 mM MgCl2
[8] = Binding affinity to Mycobacterium tuberculosis adenosine-5'-phosphosulfate reductase assessed as S-sulfocysteine formation at pH 7.5 by single turnover method in presence of 2 mM MgCl2
[9] = tested on: Mycobacterium tuberculosis; assay: Ratio of Kd for Mycobacterium tuberculosis adenosine-5'-phosphosulfate reductase in presence of 0.5 mM MgCl2 to Kd Mycobacterium tuberculosis adenosine-5'-phosphosulfate reductase in absence of MgCl2
[10] = tested on: Mycobacterium tuberculosis; assay: Ratio of Kd for Mycobacterium tuberculosis adenosine-5'-phosphosulfate reductase in presence of 2 mM MgCl2 to Kd Mycobacterium tuberculosis adenosine-5'-phosphosulfate reductase in absence of MgCl2
[11] = tested on: Mycobacterium tuberculosis; assay: Ratio of Kcat to Km of Mycobacterium tuberculosis adenosine-5'-phosphosulfate reductase; settings: tested as the 35S-labelled form
[12] = Dissociation constant, pKa in solution; type: physicochemical

Compound: Nc1ncnc2c1ncn2[C@@H]1O[C@H](CO)[C@@H](O)[C@H]1O [ADENOSINE]
- Kd [1]: 3000 µM

Compound: Nc1ncnc2c1ncn2[C@@H]1O[C@H](COP(=O)(O)CS(=O)(=O)O)[C@@H](O)[C@H]1O
- Kd [1]: 700 µM

Compound: O=P(O)(O)OC[C@H]1O[C@@H](O)[C@H](O)[C@@H]1O
- Kd [1]: 93 µM

Compound: O=S(=O)(O)O [SULFURIC ACID]
- Kd [1]: ≥ 310000 µM

Compound: Nc1[nH]cnc2ncnc1-2 [ADENINE]
- Kd [1]: ≥ 90000 µM

Compound: Nc1ncnc2c1ncn2[C@@H]1O[C@H](COP(=O)(S)OP(=O)(O)O)[C@@H](O)[C@H]1O (stereo partly specified)
- Kd [1]: 0.8 µM

Compound: Nc1ncnc2c1ncn2[C@@H]1O[C@H](COP(=O)(O)CP(=O)(O)O)[C@@H](O)[C@H]1O [PHOSPHOMETHYLPHOSPHONIC ACID ADENOSYL ESTER]
- Kd [1]: 27 µM

Compound: O=P(O)(O)O [PHOSPHORIC ACID]
- Kd [1]: 66000 µM

Compound: Nc1ncnc2c1ncn2[C@@H]1O[C@H](COP(N)(=O)O)[C@@H](O)[C@H]1O
- Kd [1]: 100 µM
- Kd [2]: 100 µM
- Kd [3]: 82 µM

Compound: Nc1ncnc2c1ncn2[C@@H]1O[C@H](COP(=O)(O)O)[C@@H](O)[C@H]1O [ADENOSINE PHOSPHATE]
- Kd [1]: 5.4 µM
- pKa [4]: 8.1
- Kd [5]: 5.4 µM
- Kd [6]: 5.4 µM
- Kd [7]: 21 µM
- Kd [8]: 31 µM
- Ratio [9]: 5
- Ratio [10]: 5

Compound: Nc1ncnc2c1ncn2[C@@H]1O[C@H](COP(=O)(O)OP(=O)(O)O)[C@@H](O)[C@H]1O [ADENOSINE DIPHOSPHATE]
- Kd [1]: 4.3 µM
- pKa [4]: 6.4
- Kd [6]: 4.3 µM
- Kd [7]: 7.3 µM
- Kd [8]: 20 µM
- Ratio [9]: 5
- Ratio [10]: 5

Compound: Nc1ncnc2c1ncn2[C@@H]1O[C@H](COP(=O)(O)NP(=O)(O)O)[C@@H](O)[C@H]1O
- Kd [1]: 260 µM
- Kd [2]: 257 µM
- Kd [3]: 110 µM

Compound: Nc1ncnc2c1ncn2[C@@H]1O[C@H](COP(=O)(O)O)[C@@H](OP(=O)(O)O)[C@H]1O
- Kd [1]: 770 µM

Compound: Nc1ncnc2c1ncn2[C@@H]1O[C@H](COP(=O)(O)OS(=O)(=O)O)[C@@H](O)[C@H]1O
- Kd [1]: 0.2 µM
- Ki [1]: 0.2 µM
- kcat/Km [11]: 2 ×10⁶ /M/s

Compound: Nc1ncnc2c1ncn2[C@@H]1O[C@H](CO)[C@@H](OP(=O)(O)O)[C@H]1O
- Kd [1]: 3200 µM

Compound: Nc1ncnc2c1ncn2[C@@H]1O[C@H](COP(=O)(O)C(F)(F)P(=O)(O)O)[C@@H](O)[C@H]1O
- Kd [1]: 13 µM

Compound: O[C@@H]1[C@H](O)[C@H](O)CO[C@H]1O [RIBOSE (PYRANOSE)]
- Kd [1]: 680000 µM

Compound: Nc1ncnc2c1ncn2[C@@H]1O[C@H](COP(=O)(O)OP(N)(=O)O)[C@@H](O)[C@H]1O
- Kd [1]: 410 µM
- Kd [2]: 410 µM
- Kd [3]: 56.8 µM

Compound: Nc1ncnc2c1ncn2[C@@H]1O[C@H](COP(=O)(O)OP(=O)(O)S)[C@@H](O)[C@H]1O (stereo partly specified)
- Kd [1]: 0.15 µM
- pKa [4]: 5.8
- pKa [12]: 5.2

Compound: Nc1ncnc2c1ncn2[C@@H]1O[C@H](COP(O)(O)=S)[C@@H](O)[C@H]1O
- Kd [1]: 3.3 µM
- pKa [4]: 7.7
- pKa [12]: 7.7

Compound: Nc1ncnc2c1ncn2[C@@H]1O[C@H](COP(=O)(S)OS(=O)(=O)O)[C@@H](O)[C@H]1O (mixture of isomers)
- Kd [1]: 43 µM
